ChEMBL document CHEMBL3272188, “Inhibitors of Bacillus subtilis DNA polymerase III. 6-(arylalkylamino)uracils and 6-anilinouracils” (J Med Chem, 1977)

Key:
[1] = Inhibition of wild-type Bacillus subtilis DNA polymerase 3-mediated dGTP truncated DNA synthesis assessed as inhibition of incorporation of [3H]TMP
Summary of the method: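 Pol III truncated DNA synthesis run with dGTP omitted from the reaction. The reported Ki is the inhibitor concentration giving 50% inhibition of enzyme activity.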

[2] = test system: Bacillus subtilis; assay: Inhibition of wild-type Bacillus subtilis DNA polymerase 3-mediated dGTP truncated DNA synthesis assessed as inhibition of incorporation of [3H]TMP at 1 mM
Summary of the method: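 Single-concentration test at 1 mM inhibitor in pol III truncated DNA synthesis with dGTP omitted.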

[3] = Inhibition of Bacillus subtilis DNA polymerase 3/azp-12 mutant-mediated dGTP truncated DNA synthesis assessed as inhibition of incorporation of [3H]TMP

Row | Structure (SMILES) | Ki [1] [µM] | inhibition [2] [%] | Ki [3] [µM]
1 | Cc1ccc(Nc2cc(O)nc(O)n2)cc1C | 1 |  | 
2 | Oc1cc(NCCCCc2ccccc2)nc(O)n1 |  | < 10 | 
3 | Oc1cc(Nc2ccc3c(c2)CCC3)nc(O)n1 | 0.4 |  | 
4 | CC(Nc1cc(=O)[nH]c(=O)[nH]1)c1ccccc1 (configuration not stated) |  | < 10 | 
5 | CC(=O)Nc1ccc(CNc2cc(=O)[nH]c(=O)[nH]2)cc1 | 2300 |  | 
6 | Oc1cc(Nc2ccccc2)nc(O)n1 |  | < 10 | 
7 | O=c1cc(NCc2ccc([N+](=O)[O-])cc2)[nH]c(=O)[nH]1 | 5.2 |  | 
8 | Cc1ccc(Nc2cc(O)nc(O)n2)cc1 | 20.4 |  | 
9 | Oc1cc(NCCc2ccccc2)nc(O)n1 | 31.7 |  | 30
10 | O=c1cc(NCC2CCCCC2)[nH]c(=O)[nH]1 |  | < 10 | 
11 | Cc1cccc(Nc2cc(O)nc(O)n2)c1 | 27.5 |  | 
12 | Nc1ccc(CNc2cc(=O)[nH]c(=O)[nH]2)cc1 | 17 |  | 156
13 | Oc1cc(NCc2ccccc2)nc(O)n1 | 2.3 |  | 2.5
14 | Oc1cc(NCCCc2ccccc2)nc(O)n1 | 2000 |  | 
